# ChEMBL document CHEMBL3351236, “Prodrug oncrasin-266 improves the stability, pharmacokinetics, and safety of NSC-743380” (Bioorg Med Chem, 2014)
# The source made the active and inactive calls. No cut-off for these calls is given here.
# How the values were obtained:
# Mus musculus [1] = test: Toxicity in Balb/c mouse assessed as serum AST level at 150 mg/kg, ip dosed daily for 3 days using compound formulated in Solutol HS15 and ethyl alcohol measured on day 6; type: organism-based; parameters: dose 150 mg/kg, route intraperitoneal; conditions: in vivo, 72 h
# Plasma = test: Pro-drug conversion in human plasma assessed as oncrasin-72 release by HPLC method; type: ADME, cell-free
# Tumour [2] = test: Drug level in tumor of Balb/c mouse xenografted with human Calu3 cells assessed as aldehyde metabolite level at 60 mg/kg, iv using compound formulated in Solutol HS15 and ethyl alcohol measured after 24 hrs by HPLC/MS method; type: ADME, organism-based, Neoplasm, Calu-3; parameters: dose 60 mg/kg, route intravenous; conditions: in vivo
# Summary of the method: (§1)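 Nude mice bearing subcutaneous Calu3 xenografts, 1 mouse per treatment group. Organs and tumor were taken 24 h later and kept at −80°C, then homogenized in methanol (50 mg/ml) on ice. Homogenate was extracted with acetonitrile containing 0.2% formic acid plus an internal standard, centrifuged, and the supernatant analyzed by HPLC/MS.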
# [3] = Stability in powder form in non-evacuated chambers at 4 degC by HPLC method; type: physicochemical
# Summary of the method: (§2)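 Powders were kept at 4°C, room temperature (21°C) or 37°C and sampled for up to 90 days. Each aliquot was dissolved in DMSO, diluted with 9 volumes acetonitrile, and analyzed by HPLC for purity.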
# [4] = Stability in powder form in non-evacuated chambers at 37 degC after 1 to 14 days by HPLC method; type: physicochemical; summary of the method: as §2
# Mus musculus [5] = test: Toxicity in Balb/c mouse assessed as histopathological changes in liver at 150 mg/kg, ip dosed once using compound formulated in Solutol HS15 and ethyl alcohol measured after 48 hrs; conditions: in vivo
# Mus musculus [6] = test: Toxicity in Balb/c mouse assessed as serum AST level at 25 mg/kg, ip dosed daily for 8 days using compound formulated in Solutol HS15 and ethyl alcohol; conditions: in vivo, 192 h
# Mus musculus [7] = test: Toxicity in Balb/c mouse assessed as serum ALP level at 25 mg/kg, ip dosed daily for 8 days using compound formulated in Solutol HS15 and ethyl alcohol measured on day 6; type: organism-based; parameters: dose 25 mg/kg, route intraperitoneal; conditions: in vivo, 192 h
# NCI-H1299 = test: Anticancer activity against human H1299 cells at 0.03 to 30 uM by sulforhodamine B assay; type: functional, cell-based
# Summary of the method: (§3)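 Sulforhodamine B viability assay on lung cancer cells exposed to a range of compound concentrations for 3 days. Untreated reference: DMSO-treated cells set as 100. Values are mean ± SD of quadruplicate wells.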
# NCI-H157 = test: Anticancer activity against human NCI-H157 cells at 0.03 to 30 uM by sulforhodamine B assay; type: functional, cell-based; summary of the method: as §3
# [8] = Stability in powder form in non-evacuated chambers at 37 degC after 90 days by HPLC method; type: physicochemical; conditions: read-out: Stability; summary of the method: as §2
# Lung [9] = test: Drug level in lung of Balb/c mouse xenografted with human Calu3 cells assessed as oncrasin-72 level at 60 mg/kg, iv using compound formulated in Solutol HS15 and ethyl alcohol measured after 24 hrs by HPLC/MS method; type: ADME, organism-based, Calu-3; parameters: dose 60 mg/kg, route intravenous; conditions: in vivo; summary of the method: as §1
# [10] = Stability in injectable solution with Solutol HS15 and ethyl alcohol and 0.9% NaCl assessed as drug hydrolysis within 7 hrs at 37 degC by HPLC method; type: physicochemical; conditions: read-out: Drug degradation
# Mus musculus [11] = test: Toxicity in Balb/c mouse assessed as mortality level at 300 mg/kg, ip using compound formulated in Solutol HS15 and ethyl alcohol measured after 1 day; type: organism-based; parameters: dose 300 mg/kg, route intraperitoneal; conditions: in vivo, 24 h
# Summary of the method: (§4)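 Acute toxicity: 3 Balb/c mice (7–8 weeks) per group, given i.p. 300 mg/kg on day 1 and again on day 2. Deaths were recorded by day; survivors were followed for 2 weeks.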
# Kidney [12] = test: Drug level in kidney of Balb/c mouse xenografted with human Calu3 cells assessed as aldehyde metabolite level at 60 mg/kg, iv using compound formulated in Solutol HS15 and ethyl alcohol measured after 24 hrs by HPLC/MS method; type: ADME, organism-based, Calu-3; parameters: dose 60 mg/kg, route intravenous; conditions: in vivo; summary of the method: as §1
# Lung [13] = test: Drug level in lung of Balb/c mouse xenografted with human Calu3 cells assessed as aldehyde metabolite level at 60 mg/kg, iv using compound formulated in Solutol HS15 and ethyl alcohol measured after 24 hrs by HPLC/MS method; type: ADME, organism-based, Calu-3; parameters: dose 60 mg/kg, route intravenous; conditions: in vivo; summary of the method: as §1
# [14] = Stability in stock solution with Solutol HS15 and ethyl alcohol solvent at room temperature by HPLC method; type: physicochemical
# Summary of the method: (§5)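 Stock solutions were made by dissolving compound in 75% (w/v) Solutol HS15 in ethanol (about 20% v/v ethanol). Final concentrations were 8 mg/ml for prodrug and 5 mg/ml for parent. Stocks were stored at 4°C or room temperature; aliquots were frozen at −20°C before HPLC.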
# [15] = Pro-drug conversion in pH 7.4 PBS solution assessed as oncrasin-72 release at 0.5 mg/ml by HPLC method; type: ADME; conditions: buffer, TDE = time-dependent effect
# Summary of the method: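 Stock in DMSO/acetonitrile was diluted in PBS pH 7.4 to 0.5 mg/ml, with final 12% DMSO and 18% acetonitrile. Incubated at 37°C for up to 24 h. Aliquots taken at 0.5, 1, 3, 6 and 24 h were held at −20°C, then diluted 50-fold in acetonitrile for HPLC. One of two experiments shown.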
# Mus musculus [16] = test: Toxicity in Balb/c mouse assessed as serum ALT level at 150 mg/kg, ip dosed daily for 3 days using compound formulated in Solutol HS15 and ethyl alcohol measured on day 6; type: organism-based; parameters: dose 150 mg/kg, route intraperitoneal; conditions: in vivo, 72 h
# Tumour [17] = test: Drug level in tumor of Balb/c mouse xenografted with human Calu3 cells assessed as oncrasin-72 level at 60 mg/kg, iv using compound formulated in Solutol HS15 and ethyl alcohol measured after 24 hrs by HPLC/MS method; type: ADME, organism-based, Neoplasm, Calu-3; parameters: dose 60 mg/kg, route intravenous; conditions: in vivo; summary of the method: as §1
# Mus musculus [18] = test: Toxicity in Balb/c mouse assessed as mortality at 150 mg/kg, ip dosed daily for 3 days using compound formulated in Solutol HS15 and ethyl alcohol measured on day 5; type: organism-based; parameters: dose 150 mg/kg, route intraperitoneal; conditions: in vivo, 72 h
# Mus musculus [19] = test: Toxicity in Balb/c mouse assessed as changes in blood cell parameters at 150 mg/kg, ip dosed daily for 3 days using compound formulated in Solutol HS15 and ethyl alcohol measured after 48 hrs; type: organism-based; parameters: dose 150 mg/kg, route intraperitoneal; conditions: in vivo
# Calu-3 = test: Anticancer activity against human Calu3 cells at 0.03 to 30 uM by sulforhodamine B assay; type: functional, cell-based; summary of the method: as §3
# [20] = Stability in injectable solution with Solutol HS15 and ethyl alcohol and 0.9% NaCl assessed as drug hydrolysis within 7 hrs at room temperature by HPLC method; type: physicochemical; conditions: injectable solution; read-out: Drug degradation
# Mus musculus [21] = test: Half life in Balb/c mouse assessed as oncrasin-72 release at 25 mg/kg, iv using compound formulated in Solutol HS15 and ethyl alcohol by HPLC/MS method; type: ADME, organism-based; parameters: dose 25 mg/kg, route intravenous; conditions: in vivo
# Summary of the method: (§6)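 Balb/c mice received 25 mg/kg by tail vein in Solutol HS15/ethanol vehicle. Blood was drawn from the tail vein at 0, 1, 2, 3.5, 7 and 24 h, 3 mice per time point, into lithium-heparin tubes. Plasma (50 µl) was precipitated with 150 µl acetonitrile containing 0.2% formic acid and internal standard, iced 15 min, centrifuged, and the supernatant analyzed by HPLC/MS for parent and released drug.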
# NCI-H460 = test: Anticancer activity against human H460 cells at 0.03 to 30 uM by sulforhodamine B assay; type: functional, cell-based; summary of the method: as §3
# Liver [22] = test: Drug level in liver of Balb/c mouse xenografted with human Calu3 cells assessed as oncrasin-72 level at 60 mg/kg, iv using compound formulated in Solutol HS15 and ethyl alcohol measured after 24 hrs by HPLC/MS method; type: ADME, organism-based, Calu-3; parameters: dose 60 mg/kg, route intravenous; conditions: in vivo; summary of the method: as §1
# Spleen = test: Drug level in spleen of Balb/c mouse xenografted with human Calu3 cells assessed as aldehyde metabolite level at 60 mg/kg, iv using compound formulated in Solutol HS15 and ethyl alcohol measured after 24 hrs by HPLC/MS method; type: ADME, organism-based, Calu-3; parameters: dose 60 mg/kg, route intravenous; conditions: in vivo; summary of the method: as §1
# [23] = Drug level in liver of Balb/c mouse xenografted with human Calu3 cells at 60 mg/kg, iv using compound formulated in Solutol HS15 and ethyl alcohol measured after 24 hrs by HPLC/MS method; type: ADME, organism-based, Calu-3; parameters: dose 60 mg/kg, route intravenous; conditions: read-out: Drug uptake; summary of the method: as §1
# Mus musculus [24] = test: Toxicity in Balb/c mouse assessed as survival at 300 mg/kg, ip using compound formulated in Solutol HS15 and ethyl alcohol; type: organism-based; parameters: dose 300 mg/kg, route intraperitoneal; conditions: in vivo; summary of the method: as §4
# Intestine = test: Drug level in intestine of Balb/c mouse xenografted with human Calu3 cells assessed as aldehyde metabolite level at 60 mg/kg, iv using compound formulated in Solutol HS15 and ethyl alcohol measured after 24 hrs by HPLC/MS method; type: ADME, organism-based, Calu-3; parameters: dose 60 mg/kg, route intravenous; conditions: in vivo; summary of the method: as §1
# Liver [25] = test: Drug level in liver of Balb/c mouse xenografted with human Calu3 cells assessed as aldehyde metabolite level at 60 mg/kg, iv using compound formulated in Solutol HS15 and ethyl alcohol measured after 24 hrs by HPLC/MS method; type: ADME, organism-based, Calu-3; parameters: dose 60 mg/kg, route intravenous; conditions: in vivo; summary of the method: as §1
# [26] = Half life in Balb/c mouse at 25 mg/kg, iv using compound formulated in Solutol HS15 and ethyl alcohol by HPLC/MS method; type: ADME, organism-based; parameters: dose 25 mg/kg, route intravenous; conditions: in vivo; summary of the method: as §6
# [27] = Stability in powder form in non-evacuated chambers at room temperature by HPLC method; type: physicochemical; summary of the method: as §2
# Mus musculus [28] = test: Toxicity in Balb/c mouse assessed as serum ALP level at 150 mg/kg, ip dosed daily for 3 days using compound formulated in Solutol HS15 and ethyl alcohol measured on day 6; type: organism-based; parameters: dose 150 mg/kg, route intraperitoneal; conditions: in vivo, 72 h
# Mus musculus [29] = test: Toxicity in Balb/c mouse assessed as serum ALT level at 25 mg/kg, ip dosed daily for 8 days using compound formulated in Solutol HS15 and ethyl alcohol measured on day 6; type: organism-based; parameters: dose 25 mg/kg, route intraperitoneal; conditions: in vivo, 192 h
# [30] = Stability in stock solution with Solutol HS15 and ethyl alcohol solvent at 4 degC by HPLC method; type: physicochemical; summary of the method: as §5
# Kidney [31] = test: Drug level in kidney of Balb/c mouse xenografted with human Calu3 cells assessed as oncrasin-72 level at 60 mg/kg, iv using compound formulated in Solutol HS15 and ethyl alcohol measured after 24 hrs by HPLC/MS method; type: ADME, organism-based, Calu-3; parameters: dose 60 mg/kg, route intravenous; conditions: in vivo; summary of the method: as §1
structure (smiles),measurement,setting,value
O=C(CC1CCCCC1)OCc1cn(Cc2cccc(Cl)c2)c2ccccc12,Activity,Mus musculus [1],325.5 U/L
same,Drug metabolism,Plasma,metabolite_detected
same,Drug uptake,Tumour [2],4.4 µg/g
same,Stability,[3],90 days
same,Stability,[4],Stable
same,Activity,Mus musculus [5],Non-toxic
same,Activity,Mus musculus [6],94 U/L
same,Activity,Mus musculus [7],76 U/L
same,Activity,NCI-H1299,inactive
same,Activity,NCI-H157,Active
same,remaining at 2160 h,[8],< 5%
same,Drug uptake,Lung [9],7.7 µg/g
same,degraded at 7 h,[10],> 10%
same,Activity,Mus musculus [11],Toxic
same,Drug uptake,Kidney [12],26.5 µg/g
same,Drug uptake,Lung [13],68.4 µg/g
same,Stability,[14],2 weeks
same,Drug metabolism,[15],tde
same,Activity,Mus musculus [16],115.5 U/L
same,Drug uptake,Tumour [17],4.7 µg/g
same,Activity,Mus musculus [18],Non-toxic
same,Activity,Mus musculus [19],Non-toxic
same,Activity,Calu-3,Active
same,degraded at 7 h,[20],10%
same,t1/2,Mus musculus [21],1.25 h
same,Activity,NCI-H460,Active
same,Drug uptake,Liver [22],12.6 µg/g
same,Drug uptake,Spleen,34 µg/g
same,concentration at 24 h,[23],157000 ng/g
same,Survival,Mus musculus [24],2 weeks
same,Drug uptake,Intestine,5.9 µg/g
same,Drug uptake,Liver [25],14.9 µg/g
same,half-life,[26],1 h
same,Stability,[27],90 days
same,Activity,Mus musculus [28],50 U/L
same,Activity,Mus musculus [29],36.3 U/L
same,Stability,[30],4 weeks
same,Drug uptake,Kidney [31],7.3 µg/g
